Data from ChEMBL document CHEMBL1777788, “Synthesis and in vitro antimicrobial activities of new (cyano-NNO-azoxy)pyrazole derivatives” (2011).
Converted amounts (≈) assume the structure as drawn.

Experiments:
[1] = tested on: Cryptococcus deneoformans; experiment: Antimicrobial activity against Cryptococcus neoformans var. neoformans isolate 30 after 48 hrs by microdilution broth method; format: functional; conditions: isolate 30, 48 h
In short: (§1)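 Yeasts were grown overnight on Sabouraud dextrose agar at 35°C, suspended in water, and adjusted at 530 nm to McFarland 0.5 (approximately 1-5 x 10^6 CFU/ml). They were then diluted 1:100 and 1:20 in RPMI 1640 with 0.165 M MOPS and 2% glucose. Compound in DMSO was tested at ten concentrations, 0.25–256 mg/L, with incubation at 35°C. At 48 h, MIC was read spectrophotometrically as 50% turbidity reduction versus growth control.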

Pichia kudriavzevii [2] = experiment: Antimicrobial activity against Candida krusei isolate 48 after 48 hrs by microdilution broth method; format: functional
Nakaseomyces glabratus [3] = experiment: Antimicrobial activity against Candida glabrata isolate 49 after 48 hrs by microdilution broth method; format: functional; in short: as §1
Nakaseomyces glabratus [4] = experiment: Antimicrobial activity against Candida glabrata isolate 30 after 48 hrs by microdilution broth method; format: functional; in short: as §1
Candida tropicalis [5] = experiment: Antimicrobial activity against Candida tropicalis isolate 11 after 48 hrs by microdilution broth method; format: functional; conditions: isolate 11, 48 h; in short: as §1
Candida parapsilosis [6] = experiment: Antimicrobial activity against Candida parapsilosis isolate 26 after 48 hrs by microdilution broth method; format: functional; conditions: Lodderomyces parapsilosis, isolate 26, 48 h; in short: as §1
[7] = tested on: Cryptococcus deneoformans; experiment: Antimicrobial activity against Cryptococcus neoformans var. neoformans isolate 25 after 48 hrs by microdilution broth method; format: functional; conditions: isolate 25, 48 h; in short: as §1
Nakaseomyces glabratus [8] = experiment: Antimicrobial activity against Candida glabrata isolate 46 after 48 hrs by microdilution broth method; format: functional; in short: as §1
[9] = tested on: Cryptococcus deneoformans; experiment: Antimicrobial activity against Cryptococcus neoformans var. neoformans isolate 27 after 48 hrs by microdilution broth method; format: functional; conditions: isolate 27, 48 h; in short: as §1
Candida tropicalis [10] = experiment: Antimicrobial activity against Candida tropicalis isolate 15 after 48 hrs by microdilution broth method; format: functional; conditions: isolate 15, 48 h; in short: as §1
Candida albicans [11] = experiment: Antimicrobial activity against Candida albicans isolate 47 after 48 hrs by microdilution broth method; format: functional; conditions: isolate 47, 48 h; in short: as §1
Nakaseomyces glabratus [12] = experiment: Antimicrobial activity against Candida glabrata isolate 32 after 48 hrs by microdilution broth method; format: functional; conditions: isolate 32, 48 h; in short: as §1
Candida tropicalis [13] = experiment: Antimicrobial activity against Candida tropicalis isolate 22 after 48 hrs by microdilution broth method; format: functional; conditions: isolate 22, 48 h; in short: as §1
Candida parapsilosis [14] = experiment: Antimicrobial activity against Candida parapsilosis ATCC 22019 after 48 hrs by microdilution broth method; format: functional; conditions: Lodderomyces parapsilosis, ATCC 22019, 48 h; in short: as §1
Candida tropicalis [15] = experiment: Antimicrobial activity against Candida tropicalis isolate 33 after 48 hrs by microdilution broth method; format: functional; conditions: isolate 33, 48 h; in short: as §1
Pichia kudriavzevii [16] = experiment: Antimicrobial activity against Candida krusei ATCC 6258 after 48 hrs by microdilution broth method; format: functional; conditions: ATCC 6258, 48 h
[17] = tested on: Cryptococcus deneoformans; experiment: Antimicrobial activity against Cryptococcus neoformans var. neoformans isolate 14 after 48 hrs by microdilution broth method; format: functional; conditions: isolate 14, 48 h; in short: as §1
Candida albicans [18] = experiment: Antimicrobial activity against Candida albicans isolate 31 after 48 hrs by microdilution broth method; format: functional; conditions: isolate 31, 48 h; in short: as §1
Pichia kudriavzevii [19] = experiment: Antimicrobial activity against Candida krusei isolate 31 after 48 hrs by microdilution broth method; format: functional; conditions: isolate 31, 48 h; in short: as §1
Pichia kudriavzevii [20] = experiment: Antimicrobial activity against Candida krusei isolate 43 after 48 hrs by microdilution broth method; format: functional
Candida albicans [21] = experiment: Antimicrobial activity against Candida albicans ATCC 90028 after 48 hrs by microdilution broth method; format: functional; conditions: ATCC 90028, 48 h
In short: (§2)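 Yeasts grown overnight on Sabouraud dextrose agar at 35°C, suspended in sterile water, and adjusted to McFarland 0.5 at 530 nm (about 1-5 x 10^6 CFU/ml), then diluted 1:100 and 1:20 in RPMI 1640 with 0.165 M MOPS and 2% glucose. Compound in DMSO tested at ten concentrations, 0.25-256 mg/L, at 35°C. MIC read spectrophotometrically at 48 h as 50% turbidity reduction versus growth control.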

Candida parapsilosis [22] = experiment: Antimicrobial activity against Candida parapsilosis isolate 19 after 48 hrs by microdilution broth method; format: functional; conditions: Lodderomyces parapsilosis, isolate 19, 48 h; in short: as §1
Candida albicans [23] = experiment: Antimicrobial activity against Candida albicans isolate 48 after 48 hrs by microdilution broth method; format: functional; conditions: isolate 48, 48 h; in short: as §1
Candida parapsilosis [24] = experiment: Antimicrobial activity against Candida parapsilosis isolate 39 after 48 hrs by microdilution broth method; format: functional; conditions: Lodderomyces parapsilosis, isolate 39, 48 h; in short: as §2
Proteus mirabilis = experiment: Antimicrobial activity against Proteus mirabilis isolate after 24 hrs by microdilution broth method
Escherichia coli = experiment: Antimicrobial activity against Escherichia coli isolate after 24 hrs by microdilution broth method
Pseudomonas aeruginosa [25] = experiment: Antimicrobial activity against Pseudomonas aeruginosa isolate 2 after 24 hrs by microdilution broth method; conditions: isolate 2, 24 h
Candida parapsilosis [26] = experiment: Antimicrobial activity against Candida parapsilosis isolate 44 after 48 hrs by microdilution broth method; format: functional; conditions: Lodderomyces parapsilosis, isolate 44, 48 h; in short: as §1
Candida albicans [27] = experiment: Antimicrobial activity against Candida albicans isolate 41 after 48 hrs by microdilution broth method; format: functional; conditions: isolate 41, 48 h; in short: as §1
Staphylococcus aureus = experiment: Antimicrobial activity against methicillin-susceptible Staphylococcus aureus isolate after 24 hrs by microdilution broth method
Pseudomonas aeruginosa [28] = experiment: Antimicrobial activity against Pseudomonas aeruginosa isolate 1 after 24 hrs by microdilution broth method; conditions: isolate 1, 24 h

| SMILES | MIC [1] [µg/mL] | MIC (Pichia kudriavzevii [2]) [µg/mL] | MIC (Nakaseomyces glabratus [3]) [µg/mL] | MIC (Nakaseomyces glabratus [4]) [µg/mL] | MIC (Candida tropicalis [5]) [µg/mL] | MIC (Candida parapsilosis [6]) [µg/mL] | MIC [7] [µg/mL] | MIC (Nakaseomyces glabratus [8]) [µg/mL] | MIC [9] [µg/mL] | MIC (Candida albicans [11]) [µg/mL] | MIC (Nakaseomyces glabratus [12]) [µg/mL] | MIC (Candida tropicalis [13]) [µg/mL] | MIC (Candida parapsilosis [14]) [µg/mL] | MIC (Candida tropicalis [15]) [µg/mL] | MIC (Pichia kudriavzevii [16]) [µg/mL] | MIC [17] [µg/mL] | MIC (Candida albicans [18]) [µg/mL] | MIC (Pichia kudriavzevii [19]) [µg/mL] | MIC (Pichia kudriavzevii [20]) [µg/mL] | MIC (Candida parapsilosis [22]) [µg/mL] | other results |
| --- | --- | --- | --- | --- | --- | --- | --- | --- | --- | --- | --- | --- | --- | --- | --- | --- | --- | --- | --- | --- | --- |
| Cc1cc(-c2c(/[N+]([O-])=N/C#N)c(C)nn2C)no1 | 8 (≈ 32.5 µM) | 32 (≈ 130 µM) | 64 (≈ 260 µM) | 128 (≈ 520 µM) | 128 (≈ 520 µM) | 128 (≈ 520 µM) | 8 (≈ 32.5 µM) | 128 (≈ 520 µM) | 8 (≈ 32.5 µM) | 128 (≈ 520 µM) | 16 (≈ 65 µM) | > 128 | > 128 | > 128 | 16 (≈ 65 µM) | 8 (≈ 32.5 µM) | 32 (≈ 130 µM) | 32 (≈ 130 µM) | 32 (≈ 130 µM) | > 128 | MIC (Proteus mirabilis): > 128 µg/mL; MIC (Escherichia coli): > 128 µg/mL; MIC (Pseudomonas aeruginosa [25]): > 128 µg/mL; MIC (Candida parapsilosis [26]): 128 µg/mL (≈ 520 µM); MIC (Candida albicans [27]): 32 µg/mL (≈ 130 µM); MIC (Staphylococcus aureus): > 128 µg/mL; MIC (Candida albicans [23]): 128 µg/mL (≈ 520 µM); MIC (Pseudomonas aeruginosa [28]): > 128 µg/mL |
| Cc1ccc(S(=O)(=O)/N=[N+](\[O-])c2c(-c3cccs3)nn(C)c2C)cc1 | 128 (≈ 340 µM) | > 128 | > 128 | > 128 | > 128 | > 128 | 128 (≈ 340 µM) | > 128 | 64 (≈ 170 µM) | > 128 | > 128 | > 128 | > 128 | > 128 | > 128 | 64 (≈ 170 µM) | > 128 | > 128 | > 128 | > 128 | MIC (Candida tropicalis [10]): > 128 µg/mL; MIC (Candida albicans [21]): > 128 µg/mL; MIC (Candida albicans [23]): > 128 µg/mL; MIC (Candida parapsilosis [24]): > 128 µg/mL |
| Cc1c(/[N+]([O-])=N/C(N)=O)c(-c2cccs2)nn1C | 128 (≈ 482 µM) | > 128 | > 128 | > 128 | > 128 | > 128 | 128 (≈ 482 µM) | > 128 | 64 (≈ 241 µM) | > 128 | > 128 | > 128 | > 128 | > 128 | > 128 | 64 (≈ 241 µM) | > 128 | > 128 | > 128 | > 128 | MIC (Candida tropicalis [10]): > 128 µg/mL; MIC (Candida albicans [21]): > 128 µg/mL; MIC (Candida albicans [23]): > 128 µg/mL; MIC (Candida parapsilosis [24]): > 128 µg/mL |

Stronger by MIC [1], values ahead:

| MIC [1] [µg/mL] | MIC (Pichia kudriavzevii [2]) [µg/mL] | MIC (Nakaseomyces glabratus [3]) [µg/mL] | MIC (Nakaseomyces glabratus [4]) [µg/mL] | MIC (Candida tropicalis [5]) [µg/mL] | MIC (Candida parapsilosis [6]) [µg/mL] | MIC [7] [µg/mL] | MIC (Nakaseomyces glabratus [8]) [µg/mL] | MIC [9] [µg/mL] | MIC (Candida albicans [11]) [µg/mL] | MIC (Nakaseomyces glabratus [12]) [µg/mL] | MIC (Candida tropicalis [13]) [µg/mL] | MIC (Candida parapsilosis [14]) [µg/mL] | MIC (Candida tropicalis [15]) [µg/mL] | MIC (Pichia kudriavzevii [16]) [µg/mL] | MIC [17] [µg/mL] | MIC (Candida albicans [18]) [µg/mL] | MIC (Pichia kudriavzevii [19]) [µg/mL] | MIC (Pichia kudriavzevii [20]) [µg/mL] | MIC (Candida parapsilosis [22]) [µg/mL] | SMILES | other results |
| --- | --- | --- | --- | --- | --- | --- | --- | --- | --- | --- | --- | --- | --- | --- | --- | --- | --- | --- | --- | --- | --- |
| 0.5 (≈ 2.02 µM) | 2 (≈ 8.09 µM) | 2 (≈ 8.09 µM) | 2 (≈ 8.09 µM) | 32 (≈ 129 µM) | 16 (≈ 64.7 µM) | 0.5 (≈ 2.02 µM) | 2 (≈ 8.09 µM) | 0.25 (≈ 1.01 µM) | 4 (≈ 16.2 µM) | 2 (≈ 8.09 µM) | 32 (≈ 129 µM) | 32 (≈ 129 µM) | 32 (≈ 129 µM) | 1 (≈ 4.04 µM) | 0.25 (≈ 1.01 µM) | 4 (≈ 16.2 µM) | 1 (≈ 4.04 µM) | 1 (≈ 4.04 µM) | 32 (≈ 129 µM) | Cc1nn(C)c(-c2cccs2)c1/[N+]([O-])=N/C#N | MIC (Candida tropicalis [10]): 64 µg/mL (≈ 259 µM); MIC (Candida albicans [21]): 4 µg/mL (≈ 16.2 µM); MIC (Candida albicans [23]): 4 µg/mL (≈ 16.2 µM); MIC (Candida parapsilosis [24]): 16 µg/mL (≈ 64.7 µM) |
| 0.25 (≈ 1.08 µM) | 2 (≈ 8.65 µM) | 1 (≈ 4.32 µM) | 1 (≈ 4.32 µM) | 32 (≈ 138 µM) | 8 (≈ 34.6 µM) | 0.25 (≈ 1.08 µM) | 1 (≈ 4.32 µM) | 0.25 (≈ 1.08 µM) | 4 (≈ 17.3 µM) | 2 (≈ 8.65 µM) | 128 (≈ 554 µM) | 32 (≈ 138 µM) | 128 (≈ 554 µM) | 1 (≈ 4.32 µM) | 0.25 (≈ 1.08 µM) | 2 (≈ 8.65 µM) | 1 (≈ 4.32 µM) | 2 (≈ 8.65 µM) | 64 (≈ 277 µM) | Cc1c(/[N+]([O-])=N/C#N)c(-c2ccco2)nn1C | MIC (Candida tropicalis [10]): 128 µg/mL (≈ 554 µM); MIC (Candida albicans [21]): 1 µg/mL (≈ 4.32 µM); MIC (Candida albicans [23]): 4 µg/mL (≈ 17.3 µM); MIC (Candida parapsilosis [24]): 16 µg/mL (≈ 69.2 µM) |
